Measurements from ChEMBL document CHEMBL2150901, “Synthesis and biological activity of tricyclic cycloalkylimidazo-, pyrimido- and diazepinopurinediones” (Eur J Med Chem, 2011).
Activity calls are given as the source filed them. The calls are words filed in the database; no cut-off is given here.

What was measured:
Mus musculus [1] = test: Anticonvulsant activity in F1 albino mouse assessed as protection against subcutaneous pentylenetetrazole-induced seizures at 300 mg/kg, ip after 4 hrs; format: functional, organism-based; parameters: dose 300 mg/kg
Method in brief: (§1)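 Male albino F-1 mice (18–25 g), groups of 1–5 (rotorod 2–8). Compound given ip as a suspension in 0.5% methylcellulose at 30, 100 and 300 mg/kg. Seizures by maximal electroshock or subcutaneous pentylenetetrazole; neurotoxicity by rotorod. Read at 0.5 and 4 h, with some at 0.25, 1 and 2 h. Value is the minimum active dose, with protected (or toxic)/tested animals.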

Mus musculus [2] = test: Anticonvulsant activity in F1 albino mouse assessed as protection against maximal electroshock-induced seizures at 300 mg/kg, ip after 0.5 hrs; format: functional, organism-based; parameters: dose 300 mg/kg; method in brief: as §1
Adenosine receptor A2a [3] = target: Adenosine receptor A2a (Homo sapiens, UniProt P29274); test: Displacement of [3H]MSX-2 from human recombinant adenosine A2A receptor expressed in CHO cells; format: cell-based
Sequence of Adenosine receptor A2a (Homo sapiens, UniProt P29274) (P29274 whole entry): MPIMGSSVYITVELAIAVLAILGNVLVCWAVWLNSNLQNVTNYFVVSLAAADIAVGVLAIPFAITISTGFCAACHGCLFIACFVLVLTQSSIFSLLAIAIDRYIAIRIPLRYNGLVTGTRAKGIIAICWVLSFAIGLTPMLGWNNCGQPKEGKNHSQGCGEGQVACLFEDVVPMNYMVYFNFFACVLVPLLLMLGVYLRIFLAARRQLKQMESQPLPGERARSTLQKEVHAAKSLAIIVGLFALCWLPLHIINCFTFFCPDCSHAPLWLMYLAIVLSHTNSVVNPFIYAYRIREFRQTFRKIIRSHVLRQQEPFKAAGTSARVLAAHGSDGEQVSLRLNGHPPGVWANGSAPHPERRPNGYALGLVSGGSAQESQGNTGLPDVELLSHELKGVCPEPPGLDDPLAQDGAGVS

[4] = target: T1, Adenosine receptor A1 (Rattus norvegicus) (UniProt P25099); test: Displacement of [3H]CCPA from adenosine A1 receptor in rat brain cortical membrane at 25 uM; format: cell membranes
T1 sequence (whole entry): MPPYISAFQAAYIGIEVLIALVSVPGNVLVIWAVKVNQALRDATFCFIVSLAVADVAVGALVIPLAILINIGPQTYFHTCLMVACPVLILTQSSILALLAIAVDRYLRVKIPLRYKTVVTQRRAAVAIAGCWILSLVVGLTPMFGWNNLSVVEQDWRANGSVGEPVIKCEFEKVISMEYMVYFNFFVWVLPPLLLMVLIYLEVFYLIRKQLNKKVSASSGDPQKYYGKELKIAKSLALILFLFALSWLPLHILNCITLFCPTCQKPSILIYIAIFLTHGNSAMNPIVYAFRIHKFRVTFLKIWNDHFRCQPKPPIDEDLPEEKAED

Mus musculus [5] = test: Neurotoxicity in F1 albino mouse assessed as minimal motor impairment at 300 mg/kg, ip after 0.5 hrs by rotorod test; format: toxicity, organism-based; parameters: dose 300 mg/kg, route intraperitoneal; details: in vivo; method in brief: as §1
[6] = target: T2, Adenosine receptor A3 (Homo sapiens) (UniProt P0DMS8); test: Displacement of [3H]PSB-11 from human recombinant adenosine A3 receptor expressed in CHO cells at 10 uM; format: cell-based
T2 sequence (whole entry): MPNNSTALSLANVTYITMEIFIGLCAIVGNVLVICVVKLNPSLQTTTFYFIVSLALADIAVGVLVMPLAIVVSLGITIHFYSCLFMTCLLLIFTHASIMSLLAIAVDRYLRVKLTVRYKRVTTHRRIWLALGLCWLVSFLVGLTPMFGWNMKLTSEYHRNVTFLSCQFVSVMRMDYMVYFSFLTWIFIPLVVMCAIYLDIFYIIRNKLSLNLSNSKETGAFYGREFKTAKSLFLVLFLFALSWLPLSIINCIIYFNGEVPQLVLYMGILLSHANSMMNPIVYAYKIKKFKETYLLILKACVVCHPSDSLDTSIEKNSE
Method in brief: (§2)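 CHO cell membranes expressing the human receptor. Radioligands: A1 [3H]CCPA; A2B [3H]ZM241385 or [3H]PSB-603; A3 [3H]PSB-11. […] Potent compounds run at 6–7 concentrations spanning 3 orders of magnitude; Ki ± SEM.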

Mus musculus [7] = test: Anticonvulsant activity in F1 albino mouse assessed as protection against maximal electroshock-induced seizures at 300 mg/kg, ip after 1 hr; format: functional, organism-based; parameters: dose 300 mg/kg; method in brief: as §1
Adenosine receptor A1 [8] = target: T3, Adenosine receptor A1 (Rattus norvegicus, UniProt P25099); test: Displacement of [3H]CCPA from adenosine A1 receptor in rat brain cortical membrane; format: cell membranes
T3 sequence (P25099 whole entry): T1 sequence (whole entry)

[9] = target: T4, Adenosine receptor A2b (Homo sapiens) (UniProt P29275); test: Displacement of [3H]PSB-603 from human recombinant adenosine A2B receptor expressed in CHO cells at 10 uM; format: cell-based; method in brief: as §2
T4 sequence (whole entry): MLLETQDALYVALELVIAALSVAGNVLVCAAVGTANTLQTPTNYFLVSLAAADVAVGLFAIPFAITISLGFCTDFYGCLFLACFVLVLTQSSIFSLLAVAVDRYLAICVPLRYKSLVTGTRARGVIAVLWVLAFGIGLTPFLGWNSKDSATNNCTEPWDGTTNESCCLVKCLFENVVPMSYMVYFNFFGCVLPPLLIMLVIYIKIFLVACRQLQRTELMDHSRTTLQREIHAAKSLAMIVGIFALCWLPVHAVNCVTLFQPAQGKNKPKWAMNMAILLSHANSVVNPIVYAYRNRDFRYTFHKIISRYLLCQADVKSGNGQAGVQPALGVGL

Adenosine receptor A2a [10] = target: Adenosine receptor A2a (Rattus norvegicus, UniProt P30543); test: Displacement of [3H]MSX-2 from adenosine A2A receptor in rat brain striatal membrane; format: cell membranes
Sequence of Adenosine receptor A2a (Rattus norvegicus, UniProt P30543) (P30543 whole entry): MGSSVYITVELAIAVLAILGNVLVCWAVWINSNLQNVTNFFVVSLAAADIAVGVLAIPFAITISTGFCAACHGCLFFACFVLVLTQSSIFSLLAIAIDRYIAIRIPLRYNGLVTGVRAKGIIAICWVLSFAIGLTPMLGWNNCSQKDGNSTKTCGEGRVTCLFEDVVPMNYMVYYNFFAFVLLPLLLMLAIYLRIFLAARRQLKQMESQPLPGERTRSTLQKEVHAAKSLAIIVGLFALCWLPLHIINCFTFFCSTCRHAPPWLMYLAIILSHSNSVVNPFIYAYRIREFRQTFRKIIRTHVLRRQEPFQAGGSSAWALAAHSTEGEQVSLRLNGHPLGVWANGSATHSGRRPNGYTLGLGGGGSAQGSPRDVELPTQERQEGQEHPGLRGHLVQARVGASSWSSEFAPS

Mus musculus [11] = test: Anticonvulsant activity in F1 albino mouse assessed as protection against maximal electroshock-induced seizures at 300 mg/kg, ip after 0.25 hrs; format: functional, organism-based; parameters: dose 300 mg/kg; method in brief: as §1
Mus musculus [12] = test: Neurotoxicity in F1 albino mouse assessed as minimal motor impairment at 300 mg/kg, ip after 0.25 hrs by rotorod test; format: toxicity, organism-based; parameters: dose 300 mg/kg, route intraperitoneal; details: in vivo; method in brief: as §1
Adenosine receptor A3 = target: T5, Adenosine receptor A3 (Homo sapiens, UniProt P0DMS8); test: Displacement of [3H]PSB-11 from human recombinant adenosine A3 receptor expressed in CHO cells; format: cell-based
T5 sequence (P0DMS8 whole entry): T2 sequence (whole entry)

Rattus norvegicus = species on record: Rattus norvegicus; test: Selectivity ratio of Ki for adenosine A1 receptor in rat brain cortical membrane to Ki for adenosine A2A receptor in rat brain striatal membrane; format: cell membranes
Method in brief: (§3)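 Ki ratios from radioligand competition binding. Rat A1 used brain cortical membranes and rat A2A used brain striatal membranes. Human A1 and A2A used membranes of CHO cells expressing the receptors. A1 radioligand [³H]CCPA; A2A radioligand [³H]MSX-2. Potent compounds were tested at 6–7 concentrations spanning 3 orders of magnitude.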

Mus musculus [13] = test: Neurotoxicity in F1 albino mouse assessed as minimal motor impairment at 300 mg/kg, ip after 4 hrs by rotorod test; format: toxicity, organism-based; parameters: dose 300 mg/kg, route intraperitoneal; details: in vivo; method in brief: as §1
Adenosine receptor A1 [14] = target: T6, Adenosine receptor A1 (Homo sapiens, UniProt P30542); test: Displacement of [3H]CCPA from human recombinant adenosine A1 receptor expressed in CHO cells; format: cell-based
T6 sequence (P30542 whole entry): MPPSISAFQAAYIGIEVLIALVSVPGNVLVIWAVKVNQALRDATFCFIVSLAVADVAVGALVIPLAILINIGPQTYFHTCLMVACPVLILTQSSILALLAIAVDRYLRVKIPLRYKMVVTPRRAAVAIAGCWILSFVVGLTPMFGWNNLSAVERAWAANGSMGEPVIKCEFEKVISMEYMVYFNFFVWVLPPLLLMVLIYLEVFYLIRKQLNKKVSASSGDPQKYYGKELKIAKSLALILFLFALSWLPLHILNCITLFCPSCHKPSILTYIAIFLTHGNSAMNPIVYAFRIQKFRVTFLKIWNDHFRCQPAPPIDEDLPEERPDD

Mus musculus [15] = test: Anticonvulsant activity in F1 albino mouse assessed as protection against maximal electroshock-induced seizures at 300 mg/kg, ip after 4 hrs; format: functional, organism-based; parameters: dose 300 mg/kg; method in brief: as §1
Mus musculus [16] = test: Anticonvulsant activity in F1 albino mouse assessed as protection against subcutaneous pentylenetetrazole-induced seizures at 300 mg/kg, ip after 0.25 hrs; format: functional, organism-based; parameters: dose 300 mg/kg; method in brief: as §1
Adenosine receptor A2b = target: T7, Adenosine receptor A2b (Homo sapiens, UniProt P29275); test: Displacement of [3H]PSB-603 from human recombinant adenosine A2B receptor expressed in CHO cells; format: cell-based; method in brief: as §2
T7 sequence (P29275 whole entry): T4 sequence (whole entry)

Mus musculus [17] = test: Anticonvulsant activity in F1 albino mouse assessed as protection against subcutaneous pentylenetetrazole-induced seizures at 300 mg/kg, ip after 0.5 hrs; format: functional, organism-based; parameters: dose 300 mg/kg; method in brief: as §1
[18] = target: T8, Adenosine receptor A1 (Homo sapiens) (UniProt P30542); test: Displacement of [3H]CCPA from human recombinant adenosine A1 receptor expressed in CHO cells at 10 uM; format: cell-based; method in brief: as §2
T8 sequence (whole entry): T6 sequence (P30542 whole entry)

Mus musculus [19] = test: Anticonvulsant activity in F1 albino mouse assessed as protection against subcutaneous pentylenetetrazole-induced seizures at 300 mg/kg, ip after 1 hr; format: functional, organism-based; parameters: dose 300 mg/kg; method in brief: as §1
CHO = test: Selectivity ratio of Ki for human recombinant adenosine A2A receptor expressed in CHO cells to Ki for adenosine A2A receptor in rat brain striatal membrane; format: cell-based; method in brief: as §3
Mus musculus [20] = test: Neurotoxicity in F1 albino mouse assessed as minimal motor impairment at 300 mg/kg, ip after 1 hr by rotorod test; format: toxicity, organism-based; parameters: dose 300 mg/kg, route intraperitoneal; details: in vivo; method in brief: as §1

SMILES	Activity (Mus musculus [1])	Activity (Mus musculus [2])	inhibition [4] [%]	Activity (Mus musculus [5])	Activity (Mus musculus [7])	Ki (Adenosine receptor A1 [8]) [µM]	Ki (Adenosine receptor A2a [10]) [µM]	Activity (Mus musculus [11])	Activity (Mus musculus [12])	Ratio Ki (Rattus norvegicus)	Activity (Mus musculus [13])	Activity (Mus musculus [15])	Activity (Mus musculus [16])	Activity (Mus musculus [17])	Activity (Mus musculus [19])	Activity (Mus musculus [20])	other results
Cn1c(=O)c2c(nc3n2CCCN3C2CCCCC2)n(C)c1=O	inactive	inactive	39	Non-toxic	inactive	≥ 25	0.81	inactive	Non-toxic	> 31	Non-toxic	inactive	inactive	Active	inactive	Non-toxic	Ki (Adenosine receptor A2a [3]): 1.61 µM; inhibition [6]: 12%; inhibition [9]: 0%; Ki (Adenosine receptor A3): > 10 µM; Ki (Adenosine receptor A1 [14]): > 10 µM; Ki (Adenosine receptor A2b): > 10 µM; inhibition [18]: 37%; Ratio Ki (CHO): 2
Cn1c(=O)c2c(nc3n2CCN3C2CCCC2)n(C)c1=O	inactive	inactive	50	Toxic	inactive	25	3.1	inactive	Non-toxic	8	Non-toxic	inactive	inactive	Active	inactive	Non-toxic	–
